Measurements: ChEMBL document CHEMBL3244395, “Antimycotic imidazoles. 2. Synthesis and antifungal properties of esters of 1-[2-hydroxy(mercapto)-2-phenylethyl]-1H-imidazoles” (J Med Chem, 1978)
Converted amounts (≈) assume the structure as drawn. The source made the active and inactive calls. No cut-off for these calls is given here.

Legend:
[1] = Lipophilic-hydrophilic balance, Rm of the compound assessed as change in compound Rm to miconazole Rm by reverse-phase TLC method; format: physicochemical
Microsporum audouinii = assay: Antifungal activity against Microsporum audouinii assessed as lowest concentration required for total inhibition broth dilution assay; format: functional; conditions: read-out: MIC100
Procedure, shortened: (§1)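 Broth dilution against dermatophytes, C. albicans ATCC 10231 and 14053, and C. neoformans. The end point is the lowest concentration with total inhibition. "<" marks the lowest level tested, and ">" marks partial growth at that dilution.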

Epidermophyton floccosum = assay: Antifungal activity against Epidermophyton floccosum assessed as lowest concentration required for total inhibition broth dilution assay; format: functional; conditions: read-out: MIC100; procedure, shortened: as §1
[2] = tested on: Trichophyton mentagrophytes; assay: Antifungal activity against Trichophyton mentagrophytes assessed as lowest concentration required for total inhibition broth dilution assay; format: functional; conditions: read-out: MIC100; procedure, shortened: as §1
Candida albicans [3] = assay: Antifungal activity against Candida albicans ATCC 10231 assessed as lowest concentration required for total inhibition by broth dilution assay; format: functional; conditions: read-out: MIC100; procedure, shortened: as §1
Candida albicans [4] = assay: Antifungal activity against Candida albicans ATCC 14053 assessed as lowest concentration required for total inhibition by broth dilution assay; format: functional; conditions: read-out: MIC100; procedure, shortened: as §1
Cryptococcus neoformans = assay: Antifungal activity against Cryptococcus neoformans assessed as lowest concentration required for total inhibition by broth dilution assay; format: functional; conditions: read-out: MIC100; procedure, shortened: as §1
Candida albicans [5] = assay: Antifungal activity against Candida albicans in mouse vaginal infection model compound applied intravaginally as 2% formulation in an aqueous propylene glycol cream for 4 days bid; format: functional, organism-based; conditions: Vagina
Procedure, shortened: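 Mice with vaginal C. albicans infection, following Wildfeuer's method. The compound was applied intravaginally as a 2% formulation in an aqueous propylene glycol cream, twice daily for 4 days. Read-out was animals cured over total number infected.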

Nannizzia gypsea = assay: Antifungal activity against Microsporum gypseum assessed as lowest concentration required for total inhibition broth dilution assay; format: functional; conditions: read-out: MIC100; procedure, shortened: as §1
Staphylococcus aureus = assay: Antibacterial activity against Staphylococcus aureus ATCC 12600 assessed as lowest concentration required for total inhibition by broth microdilution assay; format: functional; conditions: read-out: MIC100
Procedure, shortened: (§2)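 Broth microdilution against the listed ATCC […] strains. The value is the lowest concentration giving total inhibition. "<" marks the lowest level tested, and ">" marks partial growth at that dilution.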

Enterococcus faecalis = assay: Antibacterial activity against Streptococcus faecalis ATCC 14506 assessed as lowest concentration required for total inhibition by broth microdilution assay; format: functional; conditions: read-out: MIC100; procedure, shortened: as §2
Cutibacterium acnes = assay: Antibacterial activity against Corynebacterium acnes ATCC 11828 assessed as lowest concentration required for total inhibition by broth microdilution assay; format: functional; conditions: read-out: MIC100; procedure, shortened: as §2
[6] = tested on: Erysipelothrix rhusiopathiae; assay: Antibacterial activity against Erysipelothrix insidiosa ATCC 19414 assessed as lowest concentration required for total inhibition by broth microdilution assay; format: functional; conditions: read-out: MIC100; procedure, shortened: as §2
Pasteurella multocida = assay: Antibacterial activity against Pasteurella multocida ATCC 19427 assessed as lowest concentration required for total inhibition by broth microdilution assay; format: functional; conditions: read-out: MIC100; procedure, shortened: as §2
[7] = silicone oil-impregnated silica gel, MeCN-H2O-AcOH

SMILES	deltaRm [1, 7]	MIC (Microsporum audouinii)	MIC (Epidermophyton floccosum)	MIC [2]	MIC (Candida albicans [3])	MIC (Candida albicans [4])	MIC (Cryptococcus neoformans)	Activity (Candida albicans [5])	MIC (Nannizzia gypsea)	deltaRm ([1]; octanol/water)	MIC (Staphylococcus aureus)	MIC (Enterococcus faecalis)	MIC (Cutibacterium acnes)	MIC [6]	MIC (Pasteurella multocida)
CCOC(=S)SC(Cn1ccnc1)c1ccc(Cl)cc1Cl.O=[N+]([O-])O (stereo not drawn)	-0.27	5 µg/mL	< 0.1 µg/mL	< 0.1 µg/mL	50 µg/mL	50 µg/mL	1 µg/mL								
O=C(O)C(=O)O.O=C(OC(Cn1ccnc1)c1ccc(Cl)cc1)c1ccccc1Cl (stereo not drawn)	-0.49	50 µg/mL	5 µg/mL	10 µg/mL	100 µg/mL	100 µg/mL									
CCCCCCCC(=O)OC(Cn1ccnc1)c1ccc(Cl)cc1Cl.O=[N+]([O-])O (stereo not drawn)	0.1		< 0.1 µg/mL	10 µg/mL	30 µg/mL	30 µg/mL	< 1 µg/mL	inactive	10 µg/mL						
CCCCOC(=S)SC(Cn1ccnc1)c1ccc(Cl)cc1Cl.O=[N+]([O-])O (stereo not drawn)	0.19		< 0.1 µg/mL	3 µg/mL	30 µg/mL	10 µg/mL	1 µg/mL	Active	3 µg/mL						
O=C(Cc1ccc(Cl)cc1)OC(Cn1ccnc1)c1ccc(Cl)cc1.O=C(O)C(=O)O (stereo not drawn)		10 µg/mL	1 µg/mL	10 µg/mL	50 µg/mL	50 µg/mL				-0.42					
O=C(SC(Cn1ccnc1)c1ccc(Cl)cc1Cl)c1ccc(Cl)cc1.O=[N+]([O-])O (stereo not drawn)	-0.03		< 0.1 µg/mL	10 µg/mL	10 µg/mL	10 µg/mL	< 1 µg/mL	Active	30 µg/mL		3 µg/mL	100 µg/mL	> 100 µg/mL	> 100 µg/mL	1 µg/mL
CCCCCC(=O)SC(Cn1ccnc1)c1ccc(Cl)cc1Cl.O=[N+]([O-])O (stereo not drawn)	-0.05		< 0.1 µg/mL	30 µg/mL	100 µg/mL	30 µg/mL	1 µg/mL	inactive	30 µg/mL						
CCCCCCCCOC(=O)SC(Cn1ccnc1)c1ccc(Cl)cc1Cl.O=[N+]([O-])O (stereo not drawn)	0.82		< 0.1 µg/mL	10 µg/mL	> 300 µg/mL	> 300 µg/mL	< 1 µg/mL		30 µg/mL		1 µg/mL	30 µg/mL	100 µg/mL	10 µg/mL	1 µg/mL
Clc1ccc(COC(Cn2ccnc2)c2ccc(Cl)cc2Cl)c(Cl)c1 (stereo not drawn) [MICONAZOLE]	0		< 0.1 µg/mL	3 µg/mL (≈ 7.21 µM)	30 µg/mL (≈ 72.1 µM)	30 µg/mL (≈ 72.1 µM)	< 0.3 µg/mL	Active	3 µg/mL (≈ 7.21 µM)		1 µg/mL (≈ 2.4 µM)	10 µg/mL (≈ 24 µM)	10 µg/mL (≈ 24 µM)	3 µg/mL (≈ 7.21 µM)	< 0.1 µg/mL
O=C(OC(Cn1ccnc1)c1ccc(Cl)cc1Cl)c1ccc(Cl)cc1.O=[N+]([O-])O (stereo not drawn)	-0.39		< 0.1 µg/mL	30 µg/mL	300 µg/mL	300 µg/mL	3 µg/mL	inactive	100 µg/mL						
O=C(O)C(=O)O.O=C(Oc1ccc(Cl)cc1)OC(Cn1ccnc1)c1ccc(Cl)cc1 (stereo not drawn)	-0.52	100 µg/mL	10 µg/mL	10 µg/mL	> 100 µg/mL	> 100 µg/mL									
CCCCCCCCOC(=S)SC(Cn1ccnc1)c1ccc(Cl)cc1Cl.O=[N+]([O-])O (stereo not drawn)	1.23		1 µg/mL	30 µg/mL	100 µg/mL	100 µg/mL	< 1 µg/mL		30 µg/mL		> 100 µg/mL	1 µg/mL	100 µg/mL	30 µg/mL	1 µg/mL
CCCOC(=S)SC(Cn1ccnc1)c1ccc(Cl)cc1Cl.O=[N+]([O-])O (stereo not drawn)	-0.03		< 0.1 µg/mL	10 µg/mL	100 µg/mL	30 µg/mL	< 0.3 µg/mL	Active	10 µg/mL						
O=C(OC(Cn1ccnc1)c1ccc(Cl)cc1)c1ccc(Cl)cc1.O=[N+]([O-])O (stereo not drawn)	-0.31	100 µg/mL	100 µg/mL	> 100 µg/mL	> 100 µg/mL	> 100 µg/mL	10 µg/mL								
CCCCCOC(=S)SC(Cn1ccnc1)c1ccc(Cl)cc1Cl.O=[N+]([O-])O (stereo not drawn)	0.37		< 0.1 µg/mL	3 µg/mL	3 µg/mL	3 µg/mL	< 1 µg/mL		3 µg/mL		3 µg/mL	10 µg/mL	> 100 µg/mL	100 µg/mL	1 µg/mL
O=C(O)C(=O)O.O=C(OC(Cn1ccnc1)c1ccc(Cl)cc1Cl)c1ccc([N+](=O)[O-])cc1 (stereo not drawn)	-0.54	33 µg/mL	0.33 µg/mL	10 µg/mL	> 300 µg/mL	> 300 µg/mL									
CCCCCCCC(=O)SC(Cn1ccnc1)c1ccc(Cl)cc1Cl.O=C(O)C(=O)O (stereo not drawn)	0.44		< 0.1 µg/mL	10 µg/mL	10 µg/mL	10 µg/mL	< 1 µg/mL	inactive	30 µg/mL		3 µg/mL	30 µg/mL	100 µg/mL	30 µg/mL	1 µg/mL
